Results taken from ChEMBL document CHEMBL1157658, “Structure-activity relationship of (N)-Methanocarba phosphonate analogues of 5'-AMP as cardioprotective agents acting through a cardiac P2X receptor” (J Med Chem, 2010).
The source made the active and inactive calls. The rule behind the calls is not given here.

Key:
Mus musculus [1] = assay: Cardioprotective effect in calsequestrin transgenic mouse model of severe cardiomyopathy and heart failure assessed as improvement of echocardiography-derived fractional shortening at 3.3 uM, sc administered per day via minipump measured after 28 days by transthoracic echocardiographic analysis; type: functional
In short: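 CSQ-overexpressing transgenic mice (lethal heart failure near 3 months); analogue dissolved at 3.3 μM in sterile saline/PBS pH 7.4 (200 μL pump load), sterile-filtered, infused subcutaneously by mini-osmotic pump at 6 μL/day for 28 days; vehicle-infused CSQ controls. Under 1% isoflurane, M-mode echocardiography gave LVEDD, LVESD and FS ((LVEDD-LVESD)/LVEDD), averaged over >3 cardiac cycles; one-way ANOVA with post-test.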

P2Y purinoceptor 1 [2] = molecular target: T1, P2Y purinoceptor 1 (Homo sapiens, UniProt P47900); assay: Activation of human P2Y1 receptor expressed in human 1321N1 cells assessed as induction of calcium flux by FLIPR assay; type: functional, cell-based
T1 sequence (P47900 whole entry): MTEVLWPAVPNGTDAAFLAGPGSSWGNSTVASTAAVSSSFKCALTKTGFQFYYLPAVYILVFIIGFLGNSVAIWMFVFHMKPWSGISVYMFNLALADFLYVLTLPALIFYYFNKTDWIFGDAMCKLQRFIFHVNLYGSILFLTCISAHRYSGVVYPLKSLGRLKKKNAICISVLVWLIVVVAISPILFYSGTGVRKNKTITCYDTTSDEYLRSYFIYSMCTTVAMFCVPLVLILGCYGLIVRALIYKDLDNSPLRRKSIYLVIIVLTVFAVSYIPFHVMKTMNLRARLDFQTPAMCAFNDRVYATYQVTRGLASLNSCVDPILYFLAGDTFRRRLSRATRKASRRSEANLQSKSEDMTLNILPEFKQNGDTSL

P2Y purinoceptor 1 [3] = molecular target: T1, P2Y purinoceptor 1; assay: Agonist activity at human P2Y1 receptor expressed in human 1321N1 cells by PLC assay; type: functional, cell-based
P2Y purinoceptor 1 [4] = molecular target: T1, P2Y purinoceptor 1; assay: Activation of human P2Y1 receptor expressed in human 1321N1 cells assessed as induction of calcium flux by FLIPR assay relative to 2-MeSADP; type: functional, cell-based
In short: (§1)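 1321N1 human astrocytoma cells stably expressing hP2Y1, grown overnight at 37 °C, 5% CO2 (to ~80% confluency), loaded with calcium-4 dye plus probenecid (no wash), 1 h at rt. Compounds diluted in Hank's buffer pH 7.2, tested up to 10 μM; FLIPR-Tetra at rt, ex 485/em 525 nm, duplicates. Response is peak fluorescence minus pre-exposure basal.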

P2Y purinoceptor 1 [5] = molecular target: T1, P2Y purinoceptor 1; assay: Activation of human P2Y1 receptor expressed in human 1321N1 cells assessed as induction of calcium flux up to 10 uM by FLIPR assay; type: functional, cell-based; in short: as §1
1321-N1 = assay: Induction of calcium flux in human 1321N1 cells at 10 uM by FLIPR assay; type: functional, cell-based
Mus musculus [6] = assay: Cardioprotective effect in calsequestrin transgenic mouse model of heart failure assessed as increased shortening of heart septum and left ventricular free wall at 3.3 uM, sc administered per day via minipump measured after 28 days by transthoracic echocardiographic analysis; type: functional, organism-based
In short: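 Calsequestrin-overexpressing transgenic mice (hypertrophy, lethal heart failure near 3 months). Compound at 3.3 μM in sterile saline/PBS pH 7.4, filter-sterilized, infused subcutaneously via osmotic minipump at 6 μL/day for 28 days; saline-infused controls. Under 1% isoflurane, M-mode echocardiography gave LVEDD, LVESD and FS = (LVEDD−LVESD)/LVEDD, averaged over >3 cardiac cycles; mean ± SE, one-way ANOVA with post-test.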

SMILES | Activity (Mus musculus [1]) | Activity (P2Y purinoceptor 1 [5]) | further results
Nc1nc(Cl)nc2c1ncn2[C@H]1[C@H](O)[C@H](O)[C@@]2(COP(=O)(O)O)C[C@H]12 | 15.47% |  | EC50 (P2Y purinoceptor 1 [2]): 722 nM; EC50 (P2Y purinoceptor 1 [3]): 1890 nM; %max (P2Y purinoceptor 1 [4]): 80%
Nc1ncnc2c1ncn2[C@H]1[C@H](O)[C@H](O)[C@@]2(CP(=O)(O)O)C[C@H]12 | 16.23% | inactive | 
CSc1nc(N)c2ncn([C@@H]3O[C@H](COP(=O)(O)OP(=O)(O)O)[C@@H](O)[C@H]3O)c2n1 |  |  | Activity (1321-N1): inactive
Nc1nc(Cl)nc2c1ncn2[C@H]1[C@H](O)[C@H](O)[C@@]2(/C=C/P(=O)(O)O)C[C@H]12 | 12.12% | inactive | 
CP(=O)(O)C[C@]12C[C@@H]1[C@@H](n1cnc3c(N)nc(Cl)nc31)[C@H](O)[C@@H]2O | 15% | inactive | 
Nc1nc(Cl)nc2c1ncn2[C@H]1[C@H](O)[C@H](O)[C@@]2(CP(=O)(O)O)C[C@H]12 | 20.25% | inactive | Activity (Mus musculus [6]): Active
Nc1ncnc2c1ncn2[C@H]1[C@H](O)[C@H](O)[C@@]2(CCP(=O)(O)O)C[C@H]12 | 11.15% | inactive | 
Nc1ncnc2c1ncn2[C@H]1[C@H](O)[C@H](O)[C@@]2(/C=C/P(=O)(O)O)C[C@H]12 | 13.88% | inactive | 
Nc1nc(Cl)nc2c1ncn2[C@H]1[C@H](O)[C@H](O)[C@@]2(CCP(=O)(O)O)C[C@H]12 | 19.26% | inactive | 
